Measured values gathered from unrelated publications.
Each line is one published result; the experiments were not run side by side.
Target: Platelet-derived growth factor receptor beta (PDGFRB, Homo sapiens, UniProt P09619)

For `O=c1[nH]c2ccccc2n1C1CCN(Cc2ccc(-c3[nH]c4cc5ncnc5cc4nc3-c3ccccc3)cc2)CC1`, the remaining activity was 102% (enzyme activity; 0.5 µM).
For `COc1ncccc1-c1cnn2ccc(N3CCN(C(=O)OC(C)C)CC3)nc12`, the remaining binding was 83% (binding; competition with immobilised ligand; 1 µM).
The inhibition of `Cn1cc(-c2cc(F)cc(N3CCn4c(cc5c4CCCC5)C3=O)c2CO)cc(Nc2ccc(N3CCN(C4COC4)CC3)cn2)c1=O` is reported as 2% (enzyme activity; inhibitor; 0.1 µM).
`Nc1ncc(-c2nc(N3CCOCC3)nc(N3CCOCC3)n2)c(C(F)F)n1` has a remaining binding of 69% (binding; competition with immobilised ligand; 10 µM).
With `C#Cc1n[nH]c2c(-c3cn([C@@H](C)c4ccccn4)c(=O)[nH]c3=O)cc(F)cc12` the inhibition was 4% (enzyme activity; inhibitor; 0.1 µM).
`Cn1cc(-c2cccc(N3CCc4c(sc5c4CC(C)(C)C5)C3=O)c2CO)cc(Nc2ccncn2)c1=O` gave an inhibition of 3% (enzyme activity; inhibitor; 1 µM).
The inhibition of `C#Cc1n[nH]c2c(-c3cn([C@@H](C)c4ccccc4)c(=O)[nH]c3=O)cc(F)cc12` is reported as 3.1% (enzyme activity; inhibitor; 0.1 µM).
The remaining binding of `Cn1cncc1[C@](O)(COc1ccc(C#N)cc1-c1ccc(OC(F)(F)F)cc1)c1ccc(C#N)cc1` is reported as 100% (cell-free assay; competition with immobilised ligand; 1 µM).
With `COCc1c(-c2cc3cc(C)cc(OC)c3s2)c2c(N)ncnn2c1CN1CCNC(=O)C1` the inhibition was 86% (cell-free assay; competition with immobilised ligand; 1 µM).
`N#CC1(c2ccccn2)CCN(Cc2cc(C(=O)O)c(=O)n3ccccc23)CC1` has a remaining binding of 100% (cell-free assay; competition with immobilised ligand; 1 µM).
The remaining activity of `CC(C)(C)c1cc(C=C(C#N)C#N)cc(Br)c1O` is reported as 104% (enzyme activity; inhibitor; 0.5 µM).
